EphB4 ephrin blk = EphB4-ephrin-B2 interaction antagonists, primary screen, biochemical, TNYL-RAW peptide probe, fluorescence polarization | EphB4 LBD / TNYL-RAW-Alexa532 peptide | Ephrin type-B receptor 4 (Homo sapiens), P54760 | AID 720, 2007 | hit rate 0.15% among 97,000 | inhibition, % at 7 µM;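 active means inhibition above the screen-wide mean inhibition plus 3 SD, cut at about 15% in these data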
Cav3 T inh = Cav3.2 calcium influx blockers – cell-based, Fluo-4 calcium fluorescence, FDSS, MLSMR library, primary screen | Voltage-dependent T-type calcium channel subunit alpha-1H (Homo sapiens), O95180 | Cav3.2-expressing cells; active compounds read low | B-score at 10 µM | hit rate 4% among 100,000 | AID 449739, 2010;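 active means single-dose well whose peak fluorescence ratio is a statistical outlier from its plate by either plate-standardised score or position-corrected B-score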
Rev-RRE block = HIV-1 Rev-RRE binding inhibitors, primary screen, biochemical, FRET, protein-RNA interaction. hit rate 0.79% among 97,000. AID 704, 2007. inhibition, % at 8 µM. P05866. Rev peptide-RRE RNA binding;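 active means inhibition above the screen-wide mean plus 3 SD, cut at about 35% in these data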
Target sequence (P05866 whole entry, looked up): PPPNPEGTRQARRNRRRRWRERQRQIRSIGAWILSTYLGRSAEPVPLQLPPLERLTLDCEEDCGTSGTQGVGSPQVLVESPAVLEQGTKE
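Test system: Cy5-tagged RRE RNA duplex with fluorescein-tagged Rev peptide | Read-out: % inhibition of FRET ratio versus controls | Probe or stimulus: Labelled Rev peptide | Incubation: 5 min RNA-compound premix plus 15 min binding step, 25 °C | Technique: FRET fluorescence readout | Benchmarks: DMSO low control, neomycin B high control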
hDAT+cocaine = changed hDAT dopamine uptake under cocaine IC80, either direction, primary screen, cocaine antagonist project, cell-based, LLC-PK1 hDAT, [14C]-dopamine uptake, MLSMR; Sodium-dependent dopamine transporter (Homo sapiens), Q01959; LLC-PK1 hDAT cells, [14C]-dopamine uptake with cocaine IC80; actives deviate in either direction; B-score at 10 µM; hit rate 1.3% among 110,000;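 active means Z score or B-score, a plate-position-corrected score, falls beyond the plate's 99.7% confidence bounds, in either direction; inactive means both scores lie inside the 99.7% bounds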
A number is an active result; – = inactive; · = no result given. In the library only some 5.4% were active in any assay of this set; here they are far more common.

SMILES	EphB4 ephrin blk	Cav3 T inh	Rev-RRE block	hDAT+cocaine
Cc1ccc(/C(N)=N/OC(=O)C23CC4CC(CC(C4)C2)C3)cc1	–	–	–	-7.1
O=C(OCCN=C1NS(=O)(=O)c2ccccc21)C1CC(=O)N(c2ccc3ccccc3c2)C1 (stereo unspecified)	–	–	–	–
O=C(Nc1cccnc1)C(Cc1ccccc1)n1cccc1 (stereo unspecified)	–	–	–	–
O=C(NC1CCCCC1)C(c1ccc2ncccc2c1)N(Cc1ccc(F)cc1)C(=O)c1cccs1 (stereo unspecified)	–	·	–	·
O=C(CSc1nnnn1-c1ccccc1)N1CCc2ccccc2C1	–	–	–	–
O=C(Nc1ccc(F)cc1)c1ccccc1CC[N+](=O)[O-]	–	–	–	–
CC(NC(=O)CCCN1C(=O)c2ccccc2C1=O)c1ccc2c(c1)CCCC2 (stereo unspecified)	–	-4.2	–	–
CCCCN1C=C(C(=O)OC)C(c2ccccc2C(F)(F)F)C(C(=O)OC)=C1	–	–	–	3.1
CCc1cccc(NC(=O)CS(=O)Cc2nc(-c3ccc(C)cc3)oc2C)c1 (stereo unspecified)	–	-6.7	–	–
CN(C)S(=O)(=O)NCc1ccc2c(c1)OCO2	–	–	–	–
Cc1cc(-c2cc(N)n(-c3ccccc3)n2)c(C)n1C1CCCC1	–	–	–	2.06
O=C(Nc1ccncc1)C1COc2ccccc2O1 (stereo unspecified)	–	–	–	–
O=C(NCc1ccc2c(c1)OCO2)C1CC(c2cccc(Br)c2)=NO1 (stereo unspecified)	–	-9.1	–	–
O=C(O)/C=C/c1cn(-c2ncc(C(F)(F)F)cc2Cl)c2ccccc12	–	–	–	–
CC(C)NC(=O)c1ccccc1NC(=O)C1CCCO1 (stereo unspecified)	–	–	–	–
CSc1cc(-c2ccc(Cl)cc2)c(C(=O)NN)s1	–	–	–	3.2
COc1ccc(C)cc1NC(=O)CN1CCN(C/C=C/c2ccccc2)CC1	–	–	–	–
Cc1cc(C)n2nc(SC3CCCCN(C(=O)c4ccc(F)cc4)C3=O)nc2n1 (stereo unspecified)	19.0	–	–	–
CCCCOc1ccccc1C1C(C(=O)OC)=C(C)N(C)C(C)=C1C(=O)OC	–	–	–	–
CC(C)CCN1CC(C(=O)NCc2ccccc2)CC1=O (stereo unspecified)	–	-5.3	–	–
CCC(=O)Nc1sc2c(c1C#N)CC(C)(CC)OC2 (stereo unspecified)	–	–	–	–
CCn1c(SCc2cccc(C)c2)nnc1-c1ccccc1	–	–	–	–
CN1CCCc2cc3c(C(F)(F)F)cc(=O)oc3nc21	–	·	70.9	–
Cc1nn(Cc2ccc(Cl)c(Cl)c2)c(C)c1NC(=O)c1cn(-c2ccccc2)nc1-c1ccccc1	–	-5.09	–	–
Cc1cc(C)n(-c2nnc(C)n2/N=C/c2cc(Br)ccc2OCc2ccccc2)n1	–	-6.9	–	–
SMILES	EphB4 ephrin blk	Cav3 T inh	Rev-RRE block	hDAT+cocaine
CCn1cc(/C=N/NS(=O)(=O)c2ccc(OC)cc2)c(C)n1	–	–	–	–
COc1ncccc1-c1nnn(-c2ccc(F)cc2)n1	·	–	·	–
CCOc1nc(Nc2ccc(OC)cc2)nc(OCC)n1	–	–	–	–
Cc1nn(C)c(Oc2ccccc2)c1CCNS(=O)(=O)c1ccccc1	–	–	–	–
Oc1c(Cl)cc(Cl)cc1C=Nc1ccc2c(c1)OCCO2	–	-9	46	–
O=C(c1cc(C2CC2)on1)N1CCN(c2ccc(F)cc2)CC1	–	–	–	–
CC(C)(C)c1ccc(Cn2nnc3c(=O)[nH]c(C4CCN(C(=O)Cc5cccs5)CC4)nc32)cc1	–	–	–	3.3
Cc1ccc(N=C2C(=S)N(c3ccc(C)cc3)C(=N)N2/N=C/c2ccc(Cl)cc2)cc1	–	–	–	–

From PubChem BioAssay
